Assay [1] can be described thus: Neuroprotective activity in human SH-SY5Y cells assessed as cell viability after paraquat-induced toxicity at 10 uM incubated for 2 hrs prior to paraquat challenge measured after 24 hrs by MTT assay (reference value: 62.05 +/- 0.47%). A general note: Formazan colour is commonly taken as a measure of viable cells.
Assay [2] deals with T1, Prostaglandin G/H synthase 2 (Homo sapiens) (UniProt P35354).
T1 sequence (whole entry): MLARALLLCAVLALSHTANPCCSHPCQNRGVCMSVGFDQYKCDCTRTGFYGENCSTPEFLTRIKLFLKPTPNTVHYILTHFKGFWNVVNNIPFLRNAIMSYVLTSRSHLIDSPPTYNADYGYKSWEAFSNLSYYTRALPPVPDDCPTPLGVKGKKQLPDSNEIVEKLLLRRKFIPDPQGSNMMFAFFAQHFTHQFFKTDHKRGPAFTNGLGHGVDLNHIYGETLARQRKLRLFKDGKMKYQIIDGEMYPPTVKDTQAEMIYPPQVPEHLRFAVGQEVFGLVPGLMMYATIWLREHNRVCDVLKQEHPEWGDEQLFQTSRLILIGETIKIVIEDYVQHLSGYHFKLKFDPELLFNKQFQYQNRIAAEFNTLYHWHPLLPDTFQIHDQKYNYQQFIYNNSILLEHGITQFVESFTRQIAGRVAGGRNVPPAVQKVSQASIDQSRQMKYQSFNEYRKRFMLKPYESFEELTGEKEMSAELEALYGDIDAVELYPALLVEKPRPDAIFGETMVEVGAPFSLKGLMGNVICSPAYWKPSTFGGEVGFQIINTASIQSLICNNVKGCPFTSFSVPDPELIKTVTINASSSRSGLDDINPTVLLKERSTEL
The experiment in a line: Ratio of resveratrol IC50 to compound IC50 for inhibition of prostaglandin H-2 synthase (unknown origin).

Assay [3] deals with SH-SY5Y. The experiment in a line: Neuroprotective activity in human SH-SY5Y cells assessed as decrease in paraquat-induced proteolytic cleavage of procaspase-3 incubated for 4 hrs prior to paraquat challenge measured after 24 hrs by Western blotting analysis. The format is functional, cell-based. Put shortly:
(§1)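 SH-SY5Y in DMEM/F12 with 10% FBS pre-incubated with compound (0.1-10 μM, 4 h), then paraquat 250 μM. Western blot for caspase-3 and caspase-9 cleavage, Bax, Bcl-2, SOD or GPx, with GAPDH as loading control. HRP secondary antibodies and ECL detection, bands quantified. ≥3 independent experiments in duplicate; ANOVA with Dunnett's test.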
(A western blot detects proteins with antibodies after separation by electrophoresis.)

Assay [4] relates to SH-SY5Y. The experiment in a line: Neuroprotective activity in human SH-SY5Y cells assessed as decrease in paraquat-induced proteolytic cleavage of procaspase-9 incubated for 4 hrs prior to paraquat challenge measured after 24 hrs by Western blotting analysis. Type of assay: functional, cell-based. Put shortly:
as §1

Assay [5] in a line: Neuroprotective activity in paraquat-stimulated human SH-SY5Y cells assessed as upregulation of Bcl2 expression incubated for 4 hrs prior to paraquat challenge measured after 24 hrs by Western blotting analysis. Type of assay: functional, cell-based. Put shortly: as §1
Assay [6] in a line: Neuroprotective activity in paraquat-stimulated human SH-SY5Y cells assessed as downregulation of Bax expression incubated for 4 hrs prior to paraquat challenge measured after 24 hrs by Western blotting analysis. The format is functional, cell-based. Put shortly: as §1
Assay [7] can be described thus: Neuroprotective activity in paraquat-stimulated human SH-SY5Y cells assessed as upregulation of GPx expression incubated for 4 hrs prior to paraquat challenge measured after 24 hrs by Western blotting analysis. Type of assay: functional, cell-based. Put shortly:
as §1

A short description of assay [8]: Neuroprotective activity in paraquat-stimulated human SH-SY5Y cells assessed as upregulation of SOD expression incubated for 4 hrs prior to paraquat challenge measured after 24 hrs by Western blotting analysis. Type of assay: functional, cell-based. Put shortly:
as §1

Assay [9] relates to SH-SY5Y. The experiment in a line: Neuroprotective activity in human SH-SY5Y cells assessed as decrease in paraquat-induced intracellular ROS level incubated for 4 hrs prior to paraquat challenge measured after 2 hrs by fluorescence microscopic analysis.
In assay [10] the test system is SH-SY5Y. In words: Neuroprotective activity in human SH-SY5Y cells assessed as decrease in paraquat-induced nuclear morphological changes incubated for 4 hrs prior to paraquat challenge measured after 24 hrs by Hoechst 33342 staining-based fluorescence microscopic analysis.

The values below come from ChEMBL document CHEMBL2331424, “Synthesis and biological evaluation of novel neuroprotective agents for paraquat-induced apoptosis in human neuronal SH-SY5Y cells” (2013).

In general, viability refers to a read-out of living cells in per cent, often relative to untreated cells. Regarding `COc1ccc(CSC2c3cc(OC)cc(OC)c3[C@@H](c3ccc(OC)cc3)[C@@H]2c2cc(OC)cc(OC)c2)cc1` (some centres not stated), in assay [1], the viability at 10 µM is 65.2%.
Same read-out and setting: the result for `COc1ccc(CSC2c3cc(OC)cc(OC)c3[C@@H](c3ccccc3)[C@@H]2c2cc(OC)cc(OC)c2)cc1` (some centres not stated) reads 60.6%; that for `COc1cc(OC)cc([C@@H]2C(O)c3cc(OC)cc(OC)c3[C@H]2c2ccccc2)c1` (relative stereo), 63.9%.
With `Oc1ccc(CC2=C(c3cc(O)cc(O)c3)C(c3ccccc3)c3c(O)cc(O)cc32)cc1` (configuration not stated), in [1], the viability at 10 µM came to 82.9%.
For the compound `O=C1c2cc(O)cc(O)c2[C@@H](c2ccccc2)[C@@H]1c1cc(O)cc(O)c1`, in assay [1], the viability at 10 µM is 65%.
Consider `Oc1ccc(/C=C/c2cc(O)cc(O)c2)cc1` [RESVERATROL], for which the viability at 10 µM in assay [1] stood at 66.3%.
`COc1ccc(/C=C2\c3cc(OC)cc(OC)c3[C@@H](c3ccccc3)[C@@H]2c2cc(OC)cc(OC)c2)cc1`: the viability at 10 µM in assay [1] was found to be 65.3%.
For `Oc1ccc([C@H]2Oc3cc(O)cc4c3[C@@H]2c2cc(O)cc3c2[C@@H](c2cc(O)cc5c2[C@@H]4[C@H](c2ccc(O)cc2)O5)[C@H](c2ccc(O)cc2)O3)cc1`, the Ratio IC50 in assay [2] turned out to be 3.
For the compound `COc1ccc([C@@H]2c3c(OC)cc(OC)cc3C(O)[C@H]2c2cc(OC)cc(OC)c2)cc1` (relative stereo), in [1], the viability at 10 µM came to 59%.
In the case of `C=C1c2cc(OC)cc(OC)c2[C@@H](c2ccc(OC)cc2)[C@@H]1c1cc(OC)cc(OC)c1`, the viability at 10 µM in assay [1] was found to be 58.2%.
Take `Oc1ccc([C@@H]2c3c(O)cc(O)cc3[C@H]3[C@H](c4ccccc4)c4c(O)cc(O)cc4[C@@H]23)cc1`: in assay [1], the viability at 10 µM came to 77.2%.
`Oc1ccc([C@@H]2c3c(O)cc(O)cc3[C@H]3[C@H](c4ccc(O)cc4)c4c(O)cc(O)cc4[C@@H]23)cc1` (racemic) [PALLIDOL]: the viability at 10 µM in [1] was 72.4%.
With `COc1ccc([C@@H]2c3c(OC)cc(OC)cc3[C@H]3[C@H](c4ccc(OC)cc4)c4c(OC)cc(OC)cc4[C@@H]23)cc1`, the viability at 10 µM in [1] amounted to 63.6%.
Regarding `COc1ccc(C2C(c3cc(OC)cc(OC)c3)=Cc3cc(OC)cc(OC)c32)cc1` (configuration not stated), the viability at 10 µM in assay [1] worked out at 58.6%.
As to `COc1ccc(/C=C2\c3cc(OC)cc(OC)c3[C@@H](c3ccc(OC)cc3)[C@@H]2c2cc(OC)cc(OC)c2)cc1`, the viability at 10 µM in [1] worked out at 63.6%.
Regarding `Oc1ccc(CC2=C(c3cc(O)cc(O)c3)C(c3ccc(O)cc3)c3c(O)cc(O)cc32)cc1` (configuration not stated), the Activity result (in the assay on SH-SY5Y [3]; in the assay with SH-SY5Y [4]; in assay [5]; in assay [6]; in [7]; in assay [8]) was “Dose-dependent effect” in each case. Further, the Activity result in the assay on SH-SY5Y [9] and in the assay on SH-SY5Y [10] was “Dose-dependent effect” throughout. Also, in assay [1], the viability at 10 µM amounted to 89.6%.
Regarding `COc1ccc(CC2=C(c3cc(OC)cc(OC)c3)[C@@H](c3ccc(OC)cc3)c3c(OC)cc(OC)cc32)cc1`, in [1], the viability at 10 µM came to 61.4%.
For `COc1cc(OC)cc([C@@H]2C(=O)c3cc(OC)cc(OC)c3[C@H]2c2ccccc2)c1` (single isomer, unassigned), the viability at 10 µM in [1] was determined as 65%.
On the same count and under the same terms, the result for `COc1ccc(C2C(c3cc(OC)cc(OC)c3)=C(C)c3cc(OC)cc(OC)c32)cc1` (configuration not stated) reads 55.8%; that for `COc1ccc(/C=C2/c3cc(OC)cc(OC)c3[C@@H](c3ccccc3)[C@@H]2c2cc(OC)cc(OC)c2)cc1`, 64%.
With `O=C1c2cc(O)cc(O)c2[C@@H](c2ccc(O)cc2)[C@@H]1c1cc(O)cc(O)c1` [ISOPAUCIFLORAL F], the viability at 10 µM in assay [1] is 58.5%.
`COc1ccc(/C=C2/c3cc(OC)cc(OC)c3[C@@H](c3ccc(OC)cc3)[C@@H]2c2cc(OC)cc(OC)c2)cc1`: the viability at 10 µM in assay [1] is 62.4%.
For `COc1ccc([C@@H]2c3c(OC)cc(OC)cc3C(=O)[C@H]2c2cc(OC)cc(OC)c2)cc1` (relative stereo), the viability at 10 µM in assay [1] was found to be 59.9%.
Take `Oc1ccc(/C=C2/c3cc(O)cc(O)c3[C@@H](c3ccc(O)cc3)[C@@H]2c2cc(O)cc(O)c2)cc1` (racemic): the viability at 10 µM in assay [1] was found to be 57.9%.
